Values after ≈ are worked out from the molar mass of the structure shown. Active and inactive are the calls of the source. No cut-off for these calls is given here.
Assays:
[1] = system: Staphylococcus aureus; assay: Antibacterial activity against beta-lactamase producing benzylpenicillin-resistant Staphylococcus aureus Russell after 18 hrs by serial dilution method; assay type: functional
Procedure, shortened: (§1)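 MICs by serial dilution on nutrient agar. Inoculum 0.001 mL of undiluted overnight broth culture. Plates incubated 18 h at 37 °C before reading. The S. aureus Russell strain produces β-lactamase and resists benzylpenicillin.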

[2] = system: Escherichia coli; assay: Antibacterial activity against Escherichia coli after 18 hrs by serial dilution method; assay type: functional
Procedure, shortened: (§2)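 MICs by serial dilution on nutrient agar. Inoculum 0.001 mL of undiluted overnight broth culture. Plates incubated at 37 °C for 18 h before reading.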

[3] = system: Salmonella typhi; assay: Antibacterial activity against Salmonella typhi after 18 hrs by serial dilution method; assay type: functional, Salmonella enterica subsp. enterica serovar Typhi; settings: Salmonella enterica; procedure, shortened: as §1
[4] = system: Shigella sonnei; assay: Antibacterial activity against Shigella sonnei after 18 hrs by serial dilution method; assay type: functional; procedure, shortened: as §2
[5] = system: Klebsiella aerogenes; assay: Antibacterial activity against Klebsiella aerogenes after 18 hrs by serial dilution method; assay type: functional; procedure, shortened: as §2
[6] = system: Proteus mirabilis; assay: Antibacterial activity against Proteus mirabilis after 18 hrs by serial dilution method; assay type: functional; procedure, shortened: as §2
[7] = Drug level in mouse blood at 50 mg/kg, po after 10 mins by microbiological assay; assay type: ADME, organism-based; parameters: dose 50 mg/kg, route oral; settings: read-out: Drug uptake
Procedure, shortened: (§3)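 Mice given a single 50 mg/kg dose by the route in the line. Groups of five killed at each time point and blood taken from the cut axilla, heparinized and stored at 4 °C. Blood assayed the same day by large-plate microbiological assay with Sarcina lutea NCTC 8340, overnight at 30 °C. Standards made in mouse blood, with pH 7.2 phosphate-buffered saline as diluent.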

[8] = Drug level in mouse blood at 50 mg/kg, po after 20 mins by microbiological assay; assay type: ADME, organism-based; parameters: dose 50 mg/kg, route oral; settings: read-out: Drug uptake; procedure, shortened: as §3
[9] = Drug level in mouse blood at 50 mg/kg, po after 30 mins by microbiological assay; assay type: ADME, organism-based; parameters: dose 50 mg/kg, route oral; settings: read-out: Drug uptake; procedure, shortened: as §3
[10] = Drug level in mouse blood at 50 mg/kg, po after 1 hr by microbiological assay; assay type: ADME, organism-based; parameters: dose 50 mg/kg, route oral; settings: read-out: Drug uptake; procedure, shortened: as §3
[11] = Drug level in mouse blood at 50 mg/kg, po after 2 hrs by microbiological assay; assay type: ADME, organism-based; parameters: dose 50 mg/kg, route oral; settings: read-out: Drug uptake; procedure, shortened: as §3
[12] = Drug level in mouse blood at 50 mg/kg, po after 4 hrs by microbiological assay; assay type: ADME, organism-based; parameters: dose 50 mg/kg, route oral; settings: read-out: Drug uptake; procedure, shortened: as §3
[13] = system: Pseudomonas aeruginosa; assay: Antibacterial activity against cephalosporin-resistant Pseudomonas aeruginosa after 18 hrs by serial dilution method; assay type: functional, organism-based; procedure, shortened: as §1
[14] = system: Morganella morganii; assay: Antibacterial activity against cephalosporin-resistant Proteus morganii after 18 hrs by serial dilution method; assay type: functional, organism-based; procedure, shortened: as §1
[15] = system: Enterobacter cloacae; assay: Antibacterial activity against cephalosporin-resistant Enterobacter cloacae after 18 hrs by serial dilution method; assay type: functional, organism-based; procedure, shortened: as §1
[16] = system: Staphylococcus aureus; assay: Antibacterial activity against Staphylococcus aureus Oxford after 18 hrs by serial dilution method; assay type: functional; procedure, shortened: as §2
[17] = Drug level in mouse blood at 50 mg/kg, sc after 10 mins by microbiological assay; assay type: ADME, organism-based; parameters: dose 50 mg/kg, route subcutaneous; settings: read-out: Drug uptake; procedure, shortened: as §3
[18] = Drug level in mouse blood at 50 mg/kg, sc after 20 mins by microbiological assay; assay type: ADME, organism-based; parameters: dose 50 mg/kg, route subcutaneous; settings: read-out: Drug uptake; procedure, shortened: as §3
[19] = Drug level in mouse blood at 50 mg/kg, sc after 30 mins by microbiological assay; assay type: ADME, organism-based; parameters: dose 50 mg/kg, route subcutaneous; settings: read-out: Drug uptake; procedure, shortened: as §3
[20] = Drug level in mouse blood at 50 mg/kg, sc after 1 hr by microbiological assay; assay type: ADME, organism-based; parameters: dose 50 mg/kg, route subcutaneous; settings: read-out: Drug uptake; procedure, shortened: as §3
[21] = Drug level in mouse blood at 50 mg/kg, sc after 2 hrs by microbiological assay; assay type: ADME, organism-based; parameters: dose 50 mg/kg, route subcutaneous; settings: read-out: Drug uptake; procedure, shortened: as §3
[22] = Drug level in mouse blood at 50 mg/kg, sc after 4 hrs by microbiological assay; assay type: ADME, organism-based; parameters: dose 50 mg/kg, route subcutaneous; settings: read-out: Drug uptake; procedure, shortened: as §3
[23] = Drug level in mouse blood at 50 mg/kg, iv after 10 mins by microbiological assay; assay type: ADME, organism-based; parameters: dose 50 mg/kg, route intravenous; settings: read-out: Drug uptake; procedure, shortened: as §3
[24] = Drug level in mouse blood at 50 mg/kg, iv after 20 mins by microbiological assay; assay type: ADME, organism-based; parameters: dose 50 mg/kg, route intravenous; settings: read-out: Drug uptake; procedure, shortened: as §3
[25] = Drug level in mouse blood at 50 mg/kg, iv after 30 mins by microbiological assay; assay type: ADME, organism-based; parameters: dose 50 mg/kg, route intravenous; settings: read-out: Drug uptake; procedure, shortened: as §3
[26] = Drug level in mouse blood at 50 mg/kg, iv after 1 hr by microbiological assay; assay type: ADME, organism-based; parameters: dose 50 mg/kg, route intravenous; settings: read-out: Drug uptake; procedure, shortened: as §3
[27] = Drug level in mouse blood at 50 mg/kg, iv after 2 hrs by microbiological assay; assay type: ADME, organism-based; parameters: dose 50 mg/kg, route intravenous; settings: read-out: Drug uptake; procedure, shortened: as §3
[28] = Drug level in mouse blood at 50 mg/kg, iv after 4 hrs by microbiological assay; assay type: ADME, organism-based; parameters: dose 50 mg/kg, route intravenous; settings: read-out: Drug uptake; procedure, shortened: as §3
[29] = Drug metabolism in mouse assessed as metabolite level in urine by Sarcina lutea antibacterial assay; assay type: ADME
Procedure, shortened: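 Urine from dosed mice run on paper strip chromatography in butanol-ethanol-water (4:1:5). Active zones located on agar plates seeded with Sarcina lutea.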

| SMILES | MIC [1] | MIC [2] | MIC [3] | MIC [4] | MIC [5] | MIC [6] | concentration at 10 min [7] | concentration at 20 min [8] | concentration at 0.5 h [9] | concentration at 1 h [10] | concentration at 2 h [11] | concentration at 4 h [12] | MIC [16] | concentration at 10 min [17] | concentration at 20 min [18] | concentration at 0.5 h [19] | concentration at 1 h [20] | concentration at 2 h [21] | concentration at 4 h [22] | other results |
| --- | --- | --- | --- | --- | --- | --- | --- | --- | --- | --- | --- | --- | --- | --- | --- | --- | --- | --- | --- | --- |
| N[C@@H](C(=O)N[C@@H]1C(=O)N2C(C(=O)O)=C(Cc3cccnc3)CS[C@H]12)c1ccccc1 | 2.5 µg/mL (≈ 5.89 µM) | 2.5 µg/mL (≈ 5.89 µM) | 1.25 µg/mL (≈ 2.94 µM) | 2.5 µg/mL (≈ 5.89 µM) | 2.5 µg/mL (≈ 5.89 µM) | 5 µg/mL (≈ 11.8 µM) | 2850 ng/mL | 1440 ng/mL | 1250 ng/mL | 620 ng/mL | 650 ng/mL | 100 ng/mL | 0.25 µg/mL (≈ 0.589 µM) | – | – | – | – | – | – | Activity [13]: inactive; Activity [14]: inactive; Activity [15]: inactive |
| O=C(Cc1cccs1)N[C@@H]1C(=O)N2C(C(=O)[O-])=C(C[n+]3ccccc3)CS[C@H]12 [CEPHALORIDINE] | – | – | – | – | – | – | – | – | – | – | – | – | – | 32800 ng/mL | 24400 ng/mL | 18500 ng/mL | 5600 ng/mL | 710 ng/mL | < 200 ng/mL | concentration at 10 min [23]: 48800 ng/mL; concentration at 20 min [24]: 23200 ng/mL; concentration at 0.5 h [25]: 14300 ng/mL; concentration at 1 h [26]: 2900 ng/mL; concentration at 2 h [27]: 320 ng/mL; concentration at 4 h [28]: < 50 ng/mL |
| N[C@@H](C(=O)N[C@@H]1C(=O)N2C(C(=O)O)=C(Cc3cncc(C(=O)O)c3)CS[C@H]12)c1ccccc1 | 12.5 µg/mL (≈ 26.7 µM) | 12.5 µg/mL (≈ 26.7 µM) | 2.5 µg/mL (≈ 5.34 µM) | 12.5 µg/mL (≈ 26.7 µM) | 1.25 µg/mL (≈ 2.67 µM) | 1.25 µg/mL (≈ 2.67 µM) | 550 ng/mL | 850 ng/mL | 1700 ng/mL | 1500 ng/mL | 600 ng/mL | < 400 ng/mL | 1.25 µg/mL (≈ 2.67 µM) | 70400 ng/mL | 54000 ng/mL | 35800 ng/mL | 12200 ng/mL | 2000 ng/mL | < 400 ng/mL | – |
| CN(C)S(=O)(=O)c1ccc(CC2=C(C(=O)O)N3C(=O)[C@@H](NC(=O)[C@H](N)c4ccccc4)[C@H]3SC2)cc1 | 500 µg/mL (≈ 942 µM) | 25 µg/mL (≈ 47.1 µM) | 25 µg/mL (≈ 47.1 µM) | 25 µg/mL (≈ 47.1 µM) | 50 µg/mL (≈ 94.2 µM) | 125 µg/mL (≈ 236 µM) | – | – | – | – | – | – | 0.5 µg/mL (≈ 0.942 µM) | – | – | – | – | – | – | – |
| N[C@@H](C(=O)N[C@@H]1C(=O)N2C(C(=O)O)=C(Cc3cccc(C(=O)O)c3)CS[C@H]12)c1ccccc1 | – | – | – | 25 µg/mL (≈ 53.5 µM) | – | – | 870 ng/mL | 1050 ng/mL | 1800 ng/mL | 1700 ng/mL | 1600 ng/mL | 550 ng/mL | – | 84200 ng/mL | 64200 ng/mL | 49600 ng/mL | 26200 ng/mL | 13700 ng/mL | 1600 ng/mL | Drug metabolism [29]: metabolite_notdetected; Activity [13]: inactive; Activity [14]: inactive; Activity [15]: inactive |
| Cn1cccc1CC1=C(C(=O)O)N2C(=O)[C@@H](NC(=O)[C@H](N)c3ccccc3)[C@H]2SC1 | 50 µg/mL (≈ 117 µM) | 500 µg/mL (≈ 1170 µM) | 50 µg/mL (≈ 117 µM) | 500 µg/mL (≈ 1170 µM) | 500 µg/mL (≈ 1170 µM) | 500 µg/mL (≈ 1170 µM) | – | – | – | – | – | – | 1.25 µg/mL (≈ 2.93 µM) | – | – | – | – | – | – | – |
| N[C@@H](C(=O)N[C@@H]1C(=O)N2C(C(=O)O)=C(CC3CCCCO3)CS[C@H]12)c1ccccc1 (stereo not given in full) | 5 µg/mL (≈ 11.6 µM) | > 50 µg/mL | 25 µg/mL (≈ 57.9 µM) | 25 µg/mL (≈ 57.9 µM) | 10 µg/mL (≈ 23.2 µM) | > 50 µg/mL | – | – | – | – | – | – | 5 µg/mL (≈ 11.6 µM) | – | – | – | – | – | – | – |

Source: ChEMBL document CHEMBL3244187, “Structure--activity relationships in cephalosporins prepared from penicillins. 2. Analogues of cephalexin substituted in the 3-methyl group” (J Med Chem, 1977)
